Published values from different studies.
Each line is one published result; the experiments were not run side by side.
Cell line: MCF7
Observed: cell growth or viability

`CCN1CCN(Cc2ccc(Nc3ncc(F)c(-c4cc(F)c5nc(C)n(C(C)C)c5c4)n3)nc2)CC1` has an EC50 of 0.009 µM (5 days).
`C[C@@H]1CC[C@@H]([C@](C)(O)CNCc2cccc3ccccc23)[C@H](OCc2ccccc2)C1` has an inhibition of 61.5% (MTT; 10 µM, 72 h).
`Cc1ccc(-c2cc(-c3c(Cl)cccc3Cl)c3c(=O)[nH]c(=O)[nH]c3n2)cc1` has an IC50 of 39 µM (MTT; 48 h).
`CC(=NNC(=O)c1ccncc1)c1ccc(Nc2nnc(-c3ccc(Cl)cc3)c3ccccc23)cc1` has a viability of 5.58% (MTT; 2.5 µM, 24 h).
`C[C@@H]1CC[C@@H]([C@](O)(CNCc2ccc(F)cc2)COCc2ccc(F)cc2)[C@H](OCc2ccc(F)cc2)C1` gave an inhibition of 93.7% (MTT; 10 µM, 72 h).
`CCOC(=O)c1nn(-c2cccc(Cl)c2)/c(=N/N=C(\C)c2ccc(NC(=O)c3ccc(Cl)cc3)cc2)s1` has a viability of 3.54% (MTT; 2.5 µM).
The viability of `O=C(Nc1ccc(Oc2nnc(-c3ccc(Cl)cc3)c3ccccc23)cc1)c1cccc([N+](=O)[O-])c1` is reported as 4.87% (MTT; 2.5 µM, 24 h).
`CCOC(=O)c1nn(-c2cccc(Cl)c2)/c(=N/N=C(\C)c2ccc(NC(=O)c3ccccc3)cc2)s1` gave a viability of 2.67% (MTT; 2.5 µM).
`COc1ccc(COC[C@@](O)(CNCc2ccccc2)[C@@H]2CC[C@@H](C)C[C@H]2OCc2ccc(OC)cc2)cc1` has an inhibition of 102% (MTT; 30 µM, 72 h).
With `COc1ccc(-c2cc(-c3ccc(OC)cc3)c3c(=O)n(C)c(=O)n(C)c3n2)cc1` the IC50 was 18.6 µM (MTT; 48 h).
For `C[C@@H]1CC[C@@H]([C@@](O)(CNCc2cccc3ccccc23)COCc2ccccc2)[C@H](OCc2ccccc2)C1`, the inhibition was 90.7% (MTT; 30 µM, 72 h).
`O=C(NO)c1ccc(CNc2nc3cccc(-c4ccc5c(c4)OCO5)n3n2)cc1` gave a GI50 of 0.65 µM (SRB).
`CC(=O)Nc1ccc(/C(C)=N/N=c2\sc(C(C)=O)nn2-c2ccc(C)cc2)cc1` has a viability of 49.5% (MTT; 1.25 µM).
The GI50 of `COC(=O)COc1c(Cc2cc(C(C)(C)CC(C)(C)C)cc(-n3nc4ccccc4n3)c2OCC(=O)OC)cc(C(C)(C)CC(C)(C)C)cc1-n1nc2ccccc2n1` is reported as 3.18 µM (MTT).
With `COc1ccc(COC[C@@](O)(CNCc2ccc(F)cc2)[C@@H]2CC[C@@H](C)C[C@H]2OCc2ccc(OC)cc2)cc1` the inhibition was 94.5% (MTT; 10 µM, 72 h).
The viability of `CC(=O)c1nn(-c2ccccc2Cl)/c(=N/N=C(\C)c2ccc(NC(=O)c3ccccc3)cc2)s1` is reported as 47.5% (MTT; 78 nM).
`C[C@@H]1CC[C@@H]([C@](O)(CNCc2ccccc2)COCc2ccc(F)cc2)[C@H](OCc2ccc(F)cc2)C1` has an inhibition of 95.7% (MTT; 10 µM, 72 h).
With `Cc1ccc(-c2cc(-c3ccc(Cl)c(F)c3)c3c(=O)[nH]c(=O)[nH]c3n2)cc1` the IC50 was 14.6 µM (MTT; 48 h).
For `O=C(C=Cc1ccccc1)Nc1ccc(Oc2nnc(-c3ccc(Cl)cc3)c3ccccc23)cc1`, the cell death was 91.9% (MTT; 10 µM).
With `COc1ccc(CNC[C@](O)(COCc2ccc(F)cc2)[C@@H]2CC[C@@H](C)C[C@H]2OCc2ccc(F)cc2)cc1` the inhibition was 98.4% (MTT; 30 µM, 72 h).
`CC(=O)Nc1ccc(Oc2nnc(-c3ccc(Cl)cc3)c3ccccc23)cc1` has a viability of 3.72% (MTT; 5 µM, 24 h).
`O=C1CC[C@H](N2Cc3cc(N4CCN(CC5CCN(c6ccc([C@@H]7c8ccc(O)cc8CC[C@@H]7c7ccccc7)cc6)CC5)CC4)ccc3C2=O)C(=O)N1` gave a GI50 of 0.0033 µM (ATP luminescence; 5 days).
The viability of `CC(=O)c1nn(-c2ccc(C)cc2)/c(=N/N=C(\C)c2ccc(NC(=O)c3ccccc3)cc2)s1` is reported as 6.47% (MTT; 5 µM).
`COc1ccc(-c2cc(-c3ccc(Cl)cc3)c3c(=O)n(C)c(=O)n(C)c3n2)cc1` has an IC50 of 14.4 µM (MTT; 48 h).
`CC(=NNC(=O)c1ccc(N)cc1)c1ccc(Nc2nnc(-c3ccc(Cl)cc3)c3ccccc23)cc1` has a cell death of 56% (MTT; 0.625 µM).
For `O=C(CCn1c(=O)ccc2ccccc21)N1CCOCC1`, the inhibition was 90.5% (MTT; 100 µM, 48 h).
`CC(=NNC(N)=S)c1ccc(Nc2nnc(-c3ccc(Cl)cc3)c3ccccc23)cc1` gave a viability of 9.07% (MTT; 5 µM, 24 h).
`Cc1nc(Nc2ccc3c(c2)/C(=C/c2ccccc2C)C(=O)N3C)c2ccccc2n1` has an IC50 of 21.4 µM (MTT).
For `C[C@@H]1CC[C@@H]([C@](C)(O)CNCc2cccc(F)c2)[C@H](OCc2ccccc2)C1`, the inhibition was 95.6% (MTT; 30 µM, 72 h).
The cell death of `CC(=NNC(=O)c1ccccc1Br)c1ccc(Nc2nnc(-c3ccc(Cl)cc3)c3ccccc23)cc1` is reported as 24.1% (MTT; 0.625 µM).
